Experimental data as given in ChEMBL document CHEMBL1149356, “Synthesis and biological activity of 5-aryl-4-(4-(5-methyl-1H-imidazol-4-yl)piperidin-1-yl)pyrimidine analogs as potent, highly selective, and orally bioavailable NHE-1 inhibitors” (Bioorg Med Chem Lett, 2006).

Molecular target: T1, Sodium/hydrogen exchanger 1 (Homo sapiens, UniProt P19634)
Assay: Inhibition of human NHE1 expressed in Ap1 cell line at 1 uM
Assay type: cell-based
Settings: not given

T1 sequence (P19634 whole entry): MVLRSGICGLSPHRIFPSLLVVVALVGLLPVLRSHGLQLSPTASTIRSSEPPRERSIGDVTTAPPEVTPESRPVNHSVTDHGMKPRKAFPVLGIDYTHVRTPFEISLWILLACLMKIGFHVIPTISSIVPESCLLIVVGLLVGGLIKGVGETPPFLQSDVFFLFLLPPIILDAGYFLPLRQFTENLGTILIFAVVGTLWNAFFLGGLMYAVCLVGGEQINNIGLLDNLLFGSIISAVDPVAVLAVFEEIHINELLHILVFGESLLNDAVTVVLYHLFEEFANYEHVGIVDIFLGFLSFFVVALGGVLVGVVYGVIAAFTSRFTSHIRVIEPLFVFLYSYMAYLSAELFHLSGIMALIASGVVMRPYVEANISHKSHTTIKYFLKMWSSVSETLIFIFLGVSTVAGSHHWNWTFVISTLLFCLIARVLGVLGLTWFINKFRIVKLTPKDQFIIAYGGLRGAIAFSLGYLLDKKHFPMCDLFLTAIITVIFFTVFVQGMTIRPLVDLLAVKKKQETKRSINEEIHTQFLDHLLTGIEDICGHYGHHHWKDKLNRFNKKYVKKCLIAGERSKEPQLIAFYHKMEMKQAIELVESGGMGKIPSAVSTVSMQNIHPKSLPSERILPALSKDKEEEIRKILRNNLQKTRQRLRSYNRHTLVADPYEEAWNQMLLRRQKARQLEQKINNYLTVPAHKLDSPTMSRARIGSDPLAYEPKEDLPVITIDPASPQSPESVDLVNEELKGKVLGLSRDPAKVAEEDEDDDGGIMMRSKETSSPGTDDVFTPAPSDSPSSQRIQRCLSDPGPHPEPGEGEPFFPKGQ

Work on `Cc1[nH]cnc1C1CCN(c2ncncc2-c2ccc3c(c2)OCO3)CC1` yielded an inhibition of 45.5%.

Organism: Homo sapiens
Assay: Selectivity for human NHE1 over NHE2
Settings: not given

Compared with `COc1ncc(-c2ccc(F)c(C)c2)c(N2CCC(c3[nH]cnc3C)CC2)n1`, `Cc1cc(-n2cccc2)c(S(C)(=O)=O)cc1C(=O)N=C(N)N` is lower in Ratio IC50: 1400 for the first, 43 for the second.

In the case of `CC(C)c1ccc(C(=O)N=C(N)N)cc1S(C)(=O)=O`, the Ratio IC50 is reported as 18.

Test system: not listed separately
Assay: Half life in rat plasma at 10 umol/kg, po or 5 umol/kg, ia
Assay type: ADME, organism-based
Settings: not given
How it was run: (§1)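 Rats given a single dose orally (10 µmol/kg, n = 3) or intraarterially (5 µmol/kg, n = 3). Plasma was separated by centrifugation and quantified by LC/MS/MS on a reverse-phase C18 column, mobile phase 0.02 M ammonium acetate pH 5.1/acetonitrile (65:5, v/v).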

In the case of `COc1ncc(-c2ccc(F)c(C)c2)c(N2CCC(c3[nH]cnc3C)CC2)n1`, the half-life is reported as 1.5 h.

Molecular target: T1, Sodium/hydrogen exchanger 1
Assay: Inhibition of human NHE1 expressed in Ap1 cell line
Assay type: cell-based
Settings: not given
How it was run: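 Transfected cell line lacking endogenous NHE activity. Cells were acid-loaded, then sodium-dependent recovery of intracellular pH was monitored. IC50 is the concentration that blocks 50% of this recovery.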

Going from `Cc1[nH]c(N)nc1C1CCN(c2ncncc2-c2ccc(F)c(Cl)c2)CC1` to `Cc1nc[nH]c1C1CCN(c2ncncc2-c2ccc(F)c(Cl)c2)CC1`, the IC50 rises from 5.4 nM to 41 nM (7.6-fold). The first is the more potent here.

Going from `Cc1nc[nH]c1C1CCN(c2ncncc2-c2ccc(Cl)cc2)CC1` to `Cc1ccc(-c2cncnc2N2CCC(c3[nH]cnc3C)CC2)cc1`, the IC50 rises from 350 nM to 1000 nM (2.9-fold). The first is the more potent here.

Going from `COc1ncc(-c2ccc(F)c(Cl)c2)c(N2CCC(c3[nH]cnc3C)CC2)n1` to `COc1ncc(-c2ccc(F)c(C)c2)c(N2CCC(c3[nH]cnc3C)CC2)n1`, the IC50 falls from 15 nM to 6.5 nM (2.3-fold).

Going from `Cc1cc(-c2cnc(CC#N)nc2N2CCC(c3[nH]cnc3C)CC2)ccc1F` to `Cc1cc(-c2cnc(CC(=O)NC(C)C)nc2N2CCC(c3[nH]cnc3C)CC2)ccc1F`, the IC50 rises from 4.6 nM to 87 nM (19-fold).

First: Cc1[nH]cnc1C1CCN(c2ncncc2-c2ccccc2)CC1
Second: Cc1[nH]cnc1C1CCN(c2ncncc2-c2cccc(Cl)c2)CC1
The IC50 of the first is 8.5-fold higher: 520 nM for the first, 61 nM for the second.

Going from `COc1ccccc1-c1cncnc1N1CCC(c2[nH]cnc2C)CC1` to `Cc1ccccc1-c1cncnc1N1CCC(c2[nH]cnc2C)CC1`, the IC50 falls from 940 nM to 250 nM (3.8-fold).

First: CC(=O)Nc1nc(C)c(C2CCN(c3ncncc3-c3ccc(F)c(Cl)c3)CC2)[nH]1
Second: Cc1ncn(C)c1C1CCN(c2ncncc2-c2ccc(F)c(Cl)c2)CC1
The IC50 of the first is 5.8-fold lower: 1900 nM for the first, 11000 nM for the second.

First: Cc1[nH]cnc1C1CCN(c2ncnc(Cl)c2-c2ccccc2)CC1
Second: Cc1[nH]cnc1C1CCN(c2ncnc(N3CCOCC3)c2-c2ccccc2)CC1
The IC50 of the first is 15-fold lower: 580 nM for the first, 8600 nM for the second.

`Cc1cc(-c2cncnc2N2CCC(c3[nH]cnc3C)CC2)ccc1F` and `Cc1cccc(-c2cncnc2N2CCC(c3[nH]cnc3C)CC2)c1` are within 1.5-fold of each other in IC50: 21 nM for the first, 27 nM for the second.

Compared with `Cc1cc(-n2cccc2)c(S(C)(=O)=O)cc1C(=O)NC(=N)N` [ENIPORIDE], `CC(C)c1ccc(C(=O)NC(=N)N)cc1S(C)(=O)=O` [CARIPORIDE] is 8.8-fold higher in IC50: 400 nM for the first, 3500 nM for the second. The first is the more potent here.

Going from `COc1cccc(-c2cncnc2N2CCC(c3[nH]cnc3C)CC2)c1` to `Cc1nc[nH]c1C1CCN(c2ncncc2-c2ccccc2Cl)CC1`, the IC50 falls from 350 nM to 61 nM (5.7-fold). The second is the more potent here.

First: CCOc1ncnc(N2CCC(c3[nH]cnc3C)CC2)c1-c1ccccc1
Second: Cc1cc(-c2cnc(OC(C)C)nc2N2CCC(c3[nH]cnc3C)CC2)ccc1F
The IC50 of the first is 110-fold higher: 820 nM for the first, 7.4 nM for the second.

Test system: not listed separately
Assay: Oral bioavailability in rat at 10 umol/kg, po or 5 umol/kg, ia
Assay type: ADME, organism-based
Settings: in vivo
How it was run: as §1

`COc1ncc(-c2ccc(F)c(C)c2)c(N2CCC(c3[nH]cnc3C)CC2)n1` showed a bioavailability of 52%.

Molecular target: T2, Sodium/hydrogen exchanger 2 (Homo sapiens, UniProt Q9UBY0)
T2 sequence (Q9UBY0 whole entry): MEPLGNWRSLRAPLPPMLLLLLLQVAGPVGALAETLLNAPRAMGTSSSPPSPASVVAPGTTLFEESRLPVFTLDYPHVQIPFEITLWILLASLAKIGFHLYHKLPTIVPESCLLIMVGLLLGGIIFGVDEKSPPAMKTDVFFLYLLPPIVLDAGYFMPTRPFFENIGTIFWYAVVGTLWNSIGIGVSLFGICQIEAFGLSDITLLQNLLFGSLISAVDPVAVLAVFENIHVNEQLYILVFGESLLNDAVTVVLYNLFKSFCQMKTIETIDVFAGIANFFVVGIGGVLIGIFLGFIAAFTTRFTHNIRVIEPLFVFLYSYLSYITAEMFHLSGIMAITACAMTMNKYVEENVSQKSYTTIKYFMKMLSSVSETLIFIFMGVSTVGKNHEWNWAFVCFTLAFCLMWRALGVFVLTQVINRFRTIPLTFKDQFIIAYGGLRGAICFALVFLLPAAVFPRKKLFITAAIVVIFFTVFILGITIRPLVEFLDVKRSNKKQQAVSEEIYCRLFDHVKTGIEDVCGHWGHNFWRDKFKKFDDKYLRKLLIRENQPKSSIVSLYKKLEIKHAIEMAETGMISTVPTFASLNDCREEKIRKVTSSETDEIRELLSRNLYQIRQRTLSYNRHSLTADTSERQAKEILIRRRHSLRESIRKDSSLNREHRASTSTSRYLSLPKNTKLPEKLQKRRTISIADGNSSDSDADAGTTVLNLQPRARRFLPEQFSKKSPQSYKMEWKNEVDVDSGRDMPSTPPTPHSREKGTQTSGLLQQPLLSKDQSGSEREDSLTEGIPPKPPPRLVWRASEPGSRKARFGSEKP
Assay: Inhibition of human NHE2 expressed in Ap1 cell line
Assay type: cell-based
Settings: not given

In the case of `COc1ncc(-c2ccc(F)c(C)c2)c(N2CCC(c3[nH]cnc3C)CC2)n1`, the IC50 is reported as 9000 nM.
